Only some compounds are listed: those with a hit (about 3.7% of all), similar ones and a draw of the others.
EBV gp42 block: EBV gp42 inhibition. Q1HVG2. Fluorescence polarization binding assay, mP read-out. inhibition, % (tested at 21.74 µM). hit rate 0.42% among 220,000; in the data active = inhibition above about 50%
Target sequence (Q1HVG2 whole entry, looked up): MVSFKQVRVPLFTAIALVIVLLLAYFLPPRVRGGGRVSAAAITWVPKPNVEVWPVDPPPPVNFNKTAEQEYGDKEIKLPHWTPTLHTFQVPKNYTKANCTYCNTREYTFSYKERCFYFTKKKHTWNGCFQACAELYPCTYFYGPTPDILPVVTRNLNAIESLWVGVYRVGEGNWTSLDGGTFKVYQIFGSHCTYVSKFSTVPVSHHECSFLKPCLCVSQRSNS
RBBP9 inh: inhibitors of human serine hydrolase RBBP9; O75884; recombinant RBBP9, FP-Rh probe fluorescence polarization; inhibition, % at 7.94 µM; hit rate 0.2% among 220,000;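 active = inhibition above the campaign mean of all tested compounds plus 3 SD, cut at about 14% in these data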;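 note: plate controls were DMSO wells with RBBP9 for no effect and wells lacking RBBP9 protein for full effect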
Target sequence (O75884 whole entry, looked up): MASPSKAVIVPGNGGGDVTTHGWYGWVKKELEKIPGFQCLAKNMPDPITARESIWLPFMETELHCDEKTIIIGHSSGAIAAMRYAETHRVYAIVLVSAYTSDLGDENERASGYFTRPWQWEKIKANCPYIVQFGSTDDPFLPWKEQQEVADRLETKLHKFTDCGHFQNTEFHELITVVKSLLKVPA
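Material: RBBP9 protein. Amount: RBBP9 at 2.5 µM in dispensed solution, before mixing. Schedule: 30 min then 45 min, 25 °C. Medium: Tris buffer pH 8.0, NaCl, Pluronic. Measured by: fluorescence polarization. Measure: percent inhibition from mP, scaled between DMSO and no-protein wells. Replication: one well per compound.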
eIF4E 4G PPI: blocks eIF4E binding to eIF4G | inhibition, % at 21.7 µM | hit rate 0.37% among 220,000 | TR-FRET eIF4E-eIF4GI(517-606) binding, 2 h | P63073+Q04637;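 note: 0% = full FRET control wells and 100% = background wells lacking eIF4GI fragment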
14-3-3 Bad inh: disrupts binding of bovine 14-3-3 zeta to phospho-Bad peptide | hit rate 0.71% among 220,000 | P63103 | TR-FRET 14-3-3zeta/Dy647-pBad peptide displacement, 1 h | inhibition, % at 21.7 µM;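 active = inhibition above about 70%, limit read from the data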;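 note: 0% = full 14-3-3 plus peptide FRET controls and 100% = background without 14-3-3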
Target sequence (P63103 whole entry, looked up): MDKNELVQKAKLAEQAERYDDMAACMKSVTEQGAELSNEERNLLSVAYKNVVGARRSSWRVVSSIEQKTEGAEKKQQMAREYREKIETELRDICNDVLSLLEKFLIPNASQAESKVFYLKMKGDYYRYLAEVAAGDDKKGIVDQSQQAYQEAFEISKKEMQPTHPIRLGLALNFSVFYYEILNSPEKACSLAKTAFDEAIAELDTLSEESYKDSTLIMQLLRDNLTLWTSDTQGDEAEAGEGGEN
WT yeast gro inh: growth inhibition of WT yeast, mitochondrial fusion screen; mitochondrial fusion phenotypic screen, WT strain; inhibition, % at 10 µM; hit rate 2.1% among 190,000; AID 1362; in the data active = inhibition above about 58%; tested in S. cerevisiae
NCF1 inh: p47phox (human) inhibition | hit rate 0.53% among 220,000 | P14598 | p47phox/p22phox peptide binding, fluorescence polarization, 2 h | inhibition, % at 24.7 µM;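 note: 0% = p47phox with labelled peptide and 100% = labelled peptide alone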
The depositor's hits bear a star; / = no result given.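 Rule for the calls, unless noted: active = inhibition above about 30% (limit read from the data); inactive = the rest.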

SMILES	EBV gp42 block	RBBP9 inh	eIF4E 4G PPI	14-3-3 Bad inh	WT yeast gro inh	NCF1 inh
NS(=O)(=O)c1ccc(NCc2ccccc2OCc2ccccc2F)cc1	-24.8	3.1	9.7	82.0*	0.0	-9.3
Cc1cc(=O)oc2cc(OCc3ccc(C(=O)OCC(=O)Nc4ccc(N(C)C)cc4)cc3)ccc12	-11.3	-4.2	16.0	79.1*	-16.3	11.1
COc1ccc(C(CC(=O)N2CCCCC2)c2c(OC)cc(OC)c3c(-c4ccccc4)cc(=O)oc23)cc1 (stereo not drawn)	34.2	/	25.9	20.9	/	-9.7
COc1cc(NC(=O)CN2CCN(Cc3ccc4c(c3)OCO4)CC2)cc(OC)c1	-9.8	-4.2	3.0	82.5*	-3.8	5.2
CCCCCn1c(SCCc2ccccc2)nc2c1c(=O)[nH]c(=O)n2C	-20.8	4.6	-19.1	-1.6	6.6	7.7
CC1CCCCN1C(=O)Cn1c(=O)n(-c2ccc(F)cc2)c(=O)c2sccc21 (stereo not drawn)	-9.5	-6.4	75.0*	-12.1	2.7	-8.7
CCN(Cc1ccccc1)C(c1cccs1)c1nnnn1C1CCCCC1 (stereo not drawn)	-4.2	-3.1	-2.1	2.0	75.3*	-0.1
O=C(CC12CC3CC(CC(C3)C1)C2)NC(=S)NCc1ccco1	-3.5	-0.2	0.7	-6.0	73.4*	-22.1
CC1=CC(C)(C)NC(=S)N1c1ccc(C)cc1	-22.3	-1.1	-1.0	6.2	-12.6	-2.6
COC(=O)c1ccc(CSc2nnc(CS(=O)Cc3ccc(Br)cc3)n2-c2ccccc2)cc1 (stereo not drawn)	0.6	-6.1	0.5	1.1	22.9	-6.9
Cc1oc(S(=O)(=O)N(C)C)cc1C(=O)Nc1ccc(Cl)cc1	-14.3	-4.6	5.7	-1.0	/	-2.2
COc1ccc(N=Cc2c(O)n(-c3ccc(OC)cc3)c(=O)c3ccccc23)cc1	-7.8	-6.3	13.9	75.5*	-4.6	32.9*
COc1cc(OC)cc(C(=O)Nc2c(C)nn(-c3ccccc3)c2C)c1	-4.0	1.1	-0.9	-0.2	-1.6	-5.2
Cc1cc(C)n(CC(=O)NCc2cc(-c3nn(C)c(=O)c4ccccc34)ccc2C)n1	-13.9	-5.5	-0.9	-4.6	-14.7	-16.4
CCOC(=O)N1CCN(C(=O)CN(C)S(=O)(=O)c2ccc3c(c2)C(C)(C)C(=O)N3C)CC1	-4.7	-1.6	-2.2	-3.2	67.6*	-7.8
Cc1ccc(NC(=O)C2C(c3ccccc3)C2(Cl)Cl)c(C)c1 (stereo not drawn)	5.3	4.4	-7.2	0.6	86.0*	-10.4
COc1ccc(NC(C)=O)cc1S(=O)(=O)Nc1ccc(C(=O)N2CCCC2)cc1	-6.3	-1.9	4.1	2.4	/	-0.9
Cc1ccc(NC2c3ncccc3C(=O)N2Cc2ccc(F)cc2)cc1 (stereo not drawn)	-7.8	-4.8	6.9	57.1	7.2	-8.6
COc1ccc(-c2nc3ccccc3nc2-c2ccccc2)cc1	-23.3	6.6	5.3	5.7	40.4	1.8
c1ccc(NC2=Nc3cccc4cccc2c34)cc1	-5.0	-5.3	3.7	-0.6	25.8	-11.4
Cc1n[nH]c(=S)n1/N=C/c1ccc(OCc2ccc(Cl)cc2)cc1	-17.6	-3.3	12.5	-2.8	23.9	-14.4
Cn1c(=O)[nH]c(=O)c2c1nc(N1CCCCC1)n2CCSc1ncccn1	/	/	/	/	11.9	/
Cc1nc2nc(-c3cccs3)cn2nc1C	68.4*	2.9	-10.6	-0.6	-0.8	-32.7
CCn1c(C(C)NC(=O)c2cccc(C)c2)n[nH]c1=S (stereo not drawn)	-20.4	-6.3	2.0	-8.4	-9.9	-5.1
CCOC(=O)Nc1ccc(C)cc1C	-2.5	-10.9	8.2	4.3	24.1	117.0*
SMILES	EBV gp42 block	RBBP9 inh	eIF4E 4G PPI	14-3-3 Bad inh	WT yeast gro inh	NCF1 inh
Cc1ccc(OCc2n[nH]c(=S)n2C2CCCCC2)cc1	-6.0	-4.2	7.4	-16.0	66.1*	-7.4
Fc1ccccc1C1c2cccn2CCN1C(=S)Nc1cccc(Br)c1 (stereo not drawn)	-11.9	-8.0	-5.4	-8.1	59.2*	-23.1
Cc1ccc(NC(=S)NCCC2=CCCCC2)cc1	2.8	-6.1	-0.5	-6.6	68.3*	-5.7
COc1cc(C(c2nnnn2C2CCCC2)N2CCc3ccccc3C2)ccc1O (stereo not drawn)	-38.7	-7.8	9.2	61.2	16.7	-4.1
N#Cc1cccnc1Oc1ccccc1	-12.2	-3.8	4.0	3.8	/	-3.9
Cc1ccc(C(=O)NC2CCCCNC2=O)cc1 (stereo not drawn)	-7.3	0.1	90.1*	-1.6	/	-7.4
CCc1c(C)nc(Nc2nc(C)c3cc(OC)ccc3n2)[nH]c1=O	-18.5	-6.2	2.8	-8.7	49.2	-9.2
COC(=O)CN1C(c2ccc(OC)cc2)=Nc2ccc(Cl)cc2C1c1ccccc1 (stereo not drawn)	20.6	-8.8	0.2	5.7	57.9	-2.6
CCOC(=O)C1=NN(c2ccc(C)cc2)C2(S1)SC(C(C)=O)=C(C)N2c1ccccc1 (stereo not drawn)	-7.6	0.4	-1.3	-5.2	16.2	-16.2
Cc1noc2ncnc(Sc3ccccc3Cl)c12	5.3	-6.0	6.6	9.0	98.6*	-0.6
Oc1ccc(C(c2nnnn2C2CCCC2)N2CCc3ccccc3C2)cc1 (stereo not drawn)	-12.3	-8.5	3.1	76.5*	24.6	-6.3
Cc1ccc2nc(SCC(=O)Nc3ccccc3N3CCOCC3)c(C#N)cc2c1	50.2*	-3.3	0.3	16.3	-7.8	0.6
O=C(COC(=O)c1ccccn1)c1ccc(Br)cc1	-8.1	-12.1	1.1	0.4	-8.7	-1.8
COc1cccc(C2=CC(c3ccccc3)n3nnnc3N2)c1 (stereo not drawn)	6.2	-3.5	-4.9	-9.8	68.1*	0.9
CS/C(N)=N/S(=O)(=O)c1ccc(NC(C)=O)cc1	-11.4	4.0	-2.9	-3.6	/	3.7
CC(C)n1cnc2cc(NCc3ccco3)ccc21	-7.5	1.6	-1.5	70.4*	15.4	10.2
COCCOC(=O)/C(C#N)=C/c1cn(Cc2ccccc2)nc1-c1cccnc1	-15.2	-1.4	-9.4	-7.1	9.7	-9.7
C#CCSc1nc(=O)c2cccnc2n1-c1ccc(C)cc1	-3.8	-5.5	-0.4	3.0	/	6.9
COc1ccc(Cn2c(O)c(C=Nc3ccc(O)cc3)c3ccccc3c2=O)cc1	14.2	-5.1	-2.2	-15.8	64.5*	-11.9
CC(C)n1cnnc1SCC(=O)Nc1cccc(S(=O)(=O)N(C)c2ccccc2)c1	-13.4	-7.9	-16.3	1.6	/	-11.2
COc1ccc(S(=O)(=O)N(C(C)=O)c2ccc(OC(C)=O)c3ccccc23)cc1[N+](=O)[O-]	9.4	-3.0	2.0	2.8	-13.3	-21.1
CC(=O)Nc1cc[n+](C(C)C(=O)c2ccc(Br)cc2)cc1 (stereo not drawn)	-7.1	-12.8	2.0	1.9	13.0	-0.9
c1ccc(CCNc2ncnc3scc(C4COc5ccccc5O4)c23)cc1 (stereo not drawn)	-13.0	-9.7	-4.4	-13.4	69.1*	-43.1
CCC(C)n1c(=O)c(C(=O)Nc2ccccc2S(N)(=O)=O)c(O)c2ccccc21 (stereo not drawn)	-21.3	-4.7	-14.0	-8.9	65.2*	-7.4

From PubChem BioAssay
